Screens from PubChem BioAssay.
CDK5 inh – CDK5/p35 (human) kinase inhibition; Q00535+Q15078; AID 488839; inhibition, % at 10 µM; Recombinant CDK5/p35, ADP-Glo luminescence, 60 min; actives 0.01% (n = 330,000);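 active means highest replicate inhibition of at least 50% and at least 75% of replicates reaching 50%; inconclusive means only one of the two criteria met; inactive means both criteria failed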;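 further: plate controls were DMSO neutral control for no effect and GW8510 at 10 µM for full effect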
SR-BI uptake up – enhances SR-BI lipid uptake from DiI-HDL; actives 0.096% (n = 320,000); AID 504775; CHO ldlA[mSR-BI] cells, DiI-HDL uptake fluorescence, 3 h; 100 = double the neutral-control signal; activation, % at 12.5 µM;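 active means mean replicate activation of at least 60% and every replicate at or above 60%; inconclusive means mean or all-replicate condition met, but not both; inactive means mean below 60% and not all replicates reaching 60%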;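 further: 0% = median plate neutral-control signal and 100% = twice that signal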
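material = CHO ldlA[mSR-BI] cells | medium = Ham's F12 with 0.5% BSA, HEPES 25 mM, pH 7.4 | reagent = fluorescent DiI-HDL, 10 µg/mL final | compound dosing = single-point compound dose | incubation = 3 h, 37 °C | measured by = bottom-read fluorescence, 550/595 nm | measure = HDL uptake via cellular fluorescence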
SR-BI HDL uptake – blocks mouse SR-BI lipid uptake from DiI-HDL | Q61009 | ldlA[mSR-BI] CHO cells, DiI-HDL uptake fluorescence, 3 h | inhibition, % at 12.5 µM | actives 0.96% (n = 320,000);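 active means mean replicate inhibition of at least 70% and a set share of replicates each scoring 70 or more; inconclusive means meets just one of the two criteria; inactive means fails both criteria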;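 further: 0% = median of neutral control wells and 100% = median of positive control wells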
Target sequence (Q61009 whole entry, looked up): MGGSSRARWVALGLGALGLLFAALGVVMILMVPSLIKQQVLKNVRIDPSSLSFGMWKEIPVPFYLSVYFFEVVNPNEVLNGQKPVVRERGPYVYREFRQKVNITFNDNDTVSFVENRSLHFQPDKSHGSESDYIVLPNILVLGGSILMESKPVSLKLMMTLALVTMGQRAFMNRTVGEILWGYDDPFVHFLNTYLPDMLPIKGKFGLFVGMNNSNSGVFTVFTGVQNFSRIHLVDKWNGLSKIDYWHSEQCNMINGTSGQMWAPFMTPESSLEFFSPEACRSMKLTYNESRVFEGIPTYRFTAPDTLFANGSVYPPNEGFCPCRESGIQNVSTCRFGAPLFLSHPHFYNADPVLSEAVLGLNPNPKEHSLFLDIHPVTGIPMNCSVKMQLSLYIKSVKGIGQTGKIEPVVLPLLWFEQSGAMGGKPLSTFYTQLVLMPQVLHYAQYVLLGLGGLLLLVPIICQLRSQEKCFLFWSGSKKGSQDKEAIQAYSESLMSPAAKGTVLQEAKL
dFosB act-1 – enhances mouse delta FosB homodimer DNA binding; P13346; purified delta FosB, TAMRA-CDK5 oligo fluorescence polarization; percent of positive-control signal above neutral wells; activation, % at 25 µM; actives 0.99% (n = 340,000); AID 493131;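 active means mean activation above about 17%, with every replicate also reaching it, limit read from the data, passing the limit was not always enough; inconclusive means only one of the two conditions met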
dFosB act-2 – enhances mouse delta FosB homodimer binding to DNA. shares compounds with dFosB act-1. purified delta FosB, TAMRA-CDK5 oligo fluorescence polarization; normalised: neutral wells 0, positive control 100. activation, % at 24.9 µM. 2,400 tested, under 10 active;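 active means highest replicate activation at or above 34% and every replicate reaching that threshold; inconclusive means meets only one of the two criteria; inactive means meets neither criterion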;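 further: higher polarization means more probe DNA bound by delta FosB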
* = called active by the depositor; ? = inconclusive; . = no result shown. Compounds with a hit are over-represented: about 2% of the library has one in this group of screens.

SMILES	CDK5 inh	SR-BI uptake up	SR-BI HDL uptake	dFosB act-1	dFosB act-2
O=C(CN(C(=O)c1csnn1)c1cccc(C(F)(F)F)c1)NCc1ccc(F)cc1	0	2	-2	11	.
Cc1cc(C)cc(OCC(=O)Nc2ccc(-n3cnnn3)cc2)c1	0	-68	68	34*	6
CC(C)Cc1nc(SCC(=O)NCC2CCCO2)c2c(=O)n(C)c(=O)n(C)c2n1 (stereo not drawn)	1	5	-5	-2	.
Cc1cccc(C)c1OCC(=O)NNC(=S)NC(=O)C1CC1	-1	-2	2	-4	.
O=C(/C=C/c1ccc([N+](=O)[O-])cc1)Oc1ccc(/C=N/NC(=O)c2ccncc2)cc1	0	-9	9	26*	6
CCC1CCc2sc(C(=O)NC3CCN(Cc4ccccc4)CC3)cc2C1 (stereo not drawn)	-2	-63	63	29*	1
COc1ccccc1NC(=O)c1oc2ccccc2c1NC(=O)C1CC1	-3	-42	42	24*	0
NS(=O)(=O)c1ccc(NC(=O)CCCCC(=O)Nc2ccc(S(N)(=O)=O)cc2)cc1	-1	12	-12	53*	7
CS(=O)(=O)c1ccc2nc(NC(=O)c3cccc(NS(=O)(=O)c4ccc(F)c(F)c4)c3)sc2c1	-2	0	0	29*	-8
COc1ccc(-c2nc(N/N=C(\C)c3ccc(O)cc3)c3ccccc3n2)cc1	-1	.	.	-9	.
O=C(Nc1ccc2c(c1)OCO2)Nc1ccc(Cl)cc1Cl	0	-4	4	29*	1
CC(C)OC(=O)C(C)Nc1ccc(F)c(Cl)c1 (stereo not drawn)	-1	-21	21	-2	.
CN(C)S(=O)(=O)c1ccc(C(=O)OCC(=O)c2ccc3c(c2)NC(=O)CO3)cc1	0	-15	15	27*	1
COCCn1c(C)cc(/C=C2/SC(=O)N(CC(=O)N3CCCC3)C2=O)c1C	-2	10	-10	-12	.
COc1ccc(NC(=S)NCCc2ccccc2)c(C)c1	0	-20	20	-5	.
Cc1nnc(SCC2=C(C(=O)O)N3C(=O)C(NC(=O)COc4ccccc4)C3SC2)s1 (stereo not drawn)	-2	8	-8	-8	.
Cc1nc2c(c(=O)n1CCC1=CCCCC1)c1nc3ccccc3nc1n2/N=C/c1ccccc1	-2	23	-23	-36	.
Cc1n[nH]c(C)c1Sc1ccccc1[N+](=O)[O-]	-1	6	-6	2	.
CCN(CC)C(=O)COc1ccc(-c2nnc(N3CCCCC3)c3ccccc23)cc1	2	-18	18	-7	.
Cc1ccc(C(=O)NC(=S)Nc2ccc3[nH]c(=O)[nH]c3c2)c(C)c1	-1	-3	3	28*	7
COc1ccc2ccccc2c1/C=N/NC(=O)c1cccc(Br)c1	-1	-60	60	3	.
O=C(COc1ccc2c(c1)OCO2)Nc1ccc2c(c1)oc1ccccc12	0	6	-6	81*	3
COc1ccc(OC)c(/C=N/NC(=O)CSc2cc(C)nc3c(OC)cccc23)c1	0	-6	6	37*	5
COc1ccc(C(=O)Nc2ccc(C(=O)NCCc3ccc(OC)c(OC)c3)cc2)cc1	2	-79	79*	41*	3
Nc1c(N(Cc2ccco2)C(=O)COc2ccccc2F)c(=O)[nH]c(=O)n1Cc1ccccc1	-2	7	-7	6	.
SMILES	CDK5 inh	SR-BI uptake up	SR-BI HDL uptake	dFosB act-1	dFosB act-2
CC1CCCN(S(=O)(=O)c2ccc(CN3C(=O)c4cccnc4C3=O)cc2)C1 (stereo not drawn)	.	22	-22	-6	.
C=CC(=O)Nc1cccc(CN2C(=O)N(c3cc(OC)cc(OC)c3)Cc3cnc(NCCCCN(CC)CC)nc32)c1	-2	16	-16	36*	?
Cc1ccc(NC2CC(C)NC(=S)N2)cc1 (stereo not drawn)	1	-5	5	-1	.
c1ccc2c(N3CCOCC3)nc(-c3ccncc3)nc2c1	4	-14	14	-25	.
OC(COC(c1ccc(Cl)cc1)c1ccc(Cl)cc1)CN1CCCC1 (stereo not drawn)	1	-1	1	-3	.
CCC(C)(C)C1CCC2(CC1)NC(=O)N(CC(=O)N1CCN(S(=O)(=O)c3cc(C)ccc3C)CC1)C2=O (stereo not drawn)	2	-10	10	45*	6
Cc1ccc(-n2nc(C)c(=O)c(-c3ccccc3)c2NC(=O)c2cccs2)cc1	0	7	-7	-2	.
CCOC(=O)C1OC1(c1ccccc1)c1ccccc1 (stereo not drawn)	2	5	-5	-10	.
CCCOc1ccc(-c2csc3ncn(Cc4ccc(C(=O)O)cc4)c(=O)c23)cc1	-5	-21	21	24*	8
CCOC(=O)CNS(=O)(=O)c1ccc(S(=O)(=O)NC2CC2)cc1	-1	2	-2	0	.
O=C(COC(=O)c1cc([N+](=O)[O-])ccc1NCc1ccccc1Cl)NCC(F)(F)F	-1	-32	32	53*	5
COc1ccc(C(=O)NC(CC(=O)O)c2cc([N+](=O)[O-])ccc2Cl)c(SC)c1 (stereo not drawn)	-1	8	-8	-1	.
CN(C)c1ccc(/C=C2\CCC/C(=C\c3ccccc3)C2=O)cc1	1	-5	5	-6	.
O=C(NC(Cc1ccccc1)c1nc2ccccc2[nH]1)c1ccc(Cl)c([N+](=O)[O-])c1 (stereo not drawn)	1	0	0	31*	0
Cc1c(Cl)cccc1NC(=O)CNC(=O)C1CCN(C(=O)Nc2ccccc2)CC1	-5	-29	29	24*	2
C/C=C(\C)C(=O)Nc1cccc(C2=NOC3(C2)C[C@@H](C(N)=O)N(C(=O)c2cc([N+](=O)[O-])cc([N+](=O)[O-])c2C)C3)c1 (stereo partly drawn)	-2	-30	30	-5	.
Cc1c(C(=O)OCC(=O)N2CC(=O)Nc3ccccc32)oc2ccc(Br)cc12	0	-19	19	70*	0
CCN(CC)S(=O)(=O)c1cc(C(=O)OCC(=O)c2ccc3c(c2)NC(=O)CO3)ccc1F	0	-7	7	20*	1
COc1ccc(S(=O)(=O)N2CCCCCC2)cc1C(=O)N1CCN(c2ccccc2O)CC1	0	-1	1	-13	.
c1nc(NCc2ccc3c(c2)OCO3)c2cc(-c3ccc4c(c3)OCCO4)ccc2n1	-3	-7	7	39*	3
CCc1ccc(CNC(=O)C2CCCN(c3nnc(C)c4c(C)n(-c5ccccc5)nc34)C2)cc1 (stereo not drawn)	1	-32	32	31*	?
COc1ccc(-c2nnn(CC(=O)N(c3cccc(O)c3)C(C)C(=O)NC3CCCC3)n2)cc1OC (stereo not drawn)	-1	-16	16	-9	.
O=C(/C=C/c1ccc(Cl)cc1)Nc1nccs1	1	-19	19	23*	0
COc1ccc(-c2nnc(SCC(=O)c3ccc(O)cc3O)o2)cc1	-2	.	.	40*	1
